Experimental data gathered from unrelated publications.
Lines come from different studies, so protocols differ.
SLC6A3: Sodium-dependent dopamine transporter (SLC6A3, Homo sapiens, UniProt Q01959)
PDE10A: cAMP and cAMP-inhibited cGMP 3',5'-cyclic phosphodiesterase 10A (PDE10A, Homo sapiens, UniProt Q9Y233)
DRD3: D(3) dopamine receptor (DRD3, Homo sapiens, UniProt P35462)

With `N#CC[C@@]12C[C@@H]1[C@@H](n1cnc3c(Nc4ccccc4)nc(I)nc31)[C@H](O)[C@@H]2O` the inhibition was 54% (SLC6A3; ligand displacement, radioligand; 10 µM).
With `COc1ccc2ccnc(Cc3cccc(-c4ccccc4)c3)c2c1` the inhibition was 5% (PDE10A; enzyme activity, inhibitor, FP; 0.1 µM).
The inhibition of `CSc1nc(NCCC2CC2)c2ncn([C@H]3[C@H](O)[C@H](O)[C@@H]4C[C@@H]43)c2n1` is reported as 16% (SLC6A3; ligand displacement, radioligand; 10 µM).
`Cc1[nH]c(C)c(S(=O)(=O)Nc2ccc(C(F)(F)F)c(Cl)c2)c1C(=O)N1CCCC1` has an Emax of 92% (DRD3; β-arrestin recruitment, agonist; 90 min).
`C1=C/COCc2cc(ccc2OCCN2CCCC2)Nc2nccc(n2)-c2cccc(c2)COC/1` gave a remaining binding of 100% (Calcium/calmodulin-dependent protein kinase type IV (CAMK4, Homo sapiens, UniProt Q16566); binding; 0.1 µM).
`COc1ccc(C(=O)c2ncnc3cc(OC)c(OC)cc23)cc1` gave an inhibition of 39% (PDE10A; enzyme activity, inhibitor, FP; 0.1 µM).
With `OC[C@@]12C[C@@H]1[C@@H](n1cnc3c(N[C@@H](C4CCC4)C4CC4)nc(C#Cc4ccc(Cl)s4)nc31)[C@H](O)[C@@H]2O` the inhibition was 80% (SLC6A3; ligand displacement, radioligand; 10 µM).
`Cc1[nH]cc(S(=O)(=O)Nc2ccc(C(F)(F)F)c(Cl)c2)c1C(=O)N1CCC(F)(F)C1` has an Emax of 91% (DRD3; β-arrestin recruitment, agonist; 90 min).
With `COc1cc2ncnc(Cc3cccc(-c4ccc(C)cc4)c3)c2cc1OC` the inhibition was 78% (PDE10A; enzyme activity, inhibitor, FP; 0.1 µM).
`N#C[C@@]12C[C@@H]1[C@@H](n1cnc3c(Nc4ccccc4)nc(C#Cc4ccc(Cl)s4)nc31)[C@H](O)[C@@H]2O` has an inhibition of 74% (SLC6A3; ligand displacement, radioligand; 10 µM).
`COc1ccc2c(Cc3ccc(OC)c(OC)c3)nccc2c1` has an inhibition of 25% (PDE10A; enzyme activity, inhibitor, FP; 0.1 µM).
`CCOC(=O)C12CC1C(n1ccc3c(NC4CC4)nc(C#Cc4ccccc4)nc31)C(O)C2O` (stereo not shown) gave an inhibition of -260% (SLC6A3; ligand displacement, radioligand; 10 µM).
`Cc1[nH]c(C)c(S(=O)(=O)Nc2ccc(Cl)c(C(F)(F)F)c2)c1C(=O)N1CCCC1` has an Emax of 88% (DRD3; β-arrestin recruitment, agonist; 90 min).
The inhibition of `COc1cc2ccnc(Cc3ccc4cnn(C)c4c3)c2cc1OC` is reported as 69% (PDE10A; enzyme activity, inhibitor, FP; 0.1 µM).
`CNC(=O)[C@@]12C[C@@H]1[C@@H](n1cnc3c(Nc4ccccc4)nc(C#Cc4ccc(Cl)s4)nc31)[C@H](O)[C@@H]2O` has an inhibition of 84% (SLC6A3; ligand displacement, radioligand; 10 µM).
The Emax of `Cc1[nH]c(C)c(S(=O)(=O)Nc2ccc(C(F)(F)F)c(Br)c2)c1C(=O)N1CCCC1` is reported as 91% (DRD3; β-arrestin recruitment, agonist; 90 min).
For `CCCCC(=O)Nc1ccc(-c2ccc3ncn(CCC)c(=O)c3c2)cn1`, the remaining binding was 100% (Discoidin domain-containing receptor 2 (DDR2, Homo sapiens, UniProt Q16832); binding, competition with immobilised ligand; 0.5 µM).
`Cc1[nH]c(C)c(S(=O)(=O)Nc2ccc(C(F)(F)F)c(Cl)c2)c1C(=O)N1CCC(F)(F)C1` gave an Emax of 103% (DRD3; β-arrestin recruitment, agonist; 90 min).
The inhibition of `COc1cc2ncnc(Cc3cccc(-c4ccc(CO)cc4)c3)c2cc1OC` is reported as 66% (PDE10A; enzyme activity, inhibitor, FP; 0.1 µM).
With `Cc1cc(O)c(-c2ccc([C@@H](C)CN(C)C)cc2)c2c1[nH]c(=O)c1sccc12` the inhibition was 0.174% (Cyclin-dependent kinase 12 (CDK12, Homo sapiens, UniProt Q9NYV4); enzyme activity, inhibitor; 0.1 µM).
`c1ccc(-c2cccc(Cc3ccnc4cc(C5COC5)ccc34)c2)cc1` gave an inhibition of 3% (PDE10A; enzyme activity, inhibitor, FP; 0.1 µM).
The remaining binding of `COc1ccc2oc(-c3ccc4nc(N)oc4c3)c/c(=N\c3ccccc3NC(=O)CCN)c2c1` is reported as 98% (AP2-associated protein kinase 1 (AAK1, Homo sapiens, UniProt Q2M2I8); binding; 1 µM).
`Cc1[nH]c(C)c(S(=O)(=O)Nc2ccc(C(C)C)cc2)c1C(=O)N1CCCC1` has an Emax of 96% (DRD3; β-arrestin recruitment, agonist; 90 min).
The inhibition of `CCOC(=O)[C@@]12C[C@@H]1[C@@H](n1cnc3c(Nc4ccccc4)nc(I)nc31)[C@H](O)[C@@H]2O` is reported as 32% (SLC6A3; ligand displacement, radioligand; 10 µM).
For `Cc1[nH]c(C)c(S(=O)(=O)Nc2ccc(C(F)(F)F)c(Cl)c2)c1C(=O)NCC(F)(F)F`, the Emax was 98% (DRD3; β-arrestin recruitment, agonist; 90 min).
`COc1ccc2nccc(Cc3ccc(OC)c(OC)c3)c2c1` gave an inhibition of 3% (PDE10A; enzyme activity, inhibitor, FP; 0.1 µM).
`Cc1[nH]c(C)c(S(=O)(=O)Nc2ccc(C(F)(F)F)c(Cl)c2)c1C(=O)N1CCC(O)C1` (stereo not shown) gave an Emax of 89% (DRD3; β-arrestin recruitment, agonist; 90 min).
The inhibition of `CCOC(=O)[C@@]12C[C@@H]1[C@@H](n1ccc3c(NCCCCCc4ccccc4)nc(C#Cc4ccccc4)nc31)[C@H](O)[C@@H]2O` is reported as 63% (SLC6A3; ligand displacement, radioligand; 10 µM).
